The source of these data is ChEMBL document CHEMBL4219150, “Fragment-Based Approach to Targeting Inosine-5'-monophosphate Dehydrogenase (IMPDH) from Mycobacterium tuberculosis” (J Med Chem, 2018).

For orientation: inhibition means the share of the control response that was lost under treatment.

The first test deals with Mycobacterium tuberculosis. The test is described as follows: Uncompetitive inhibition of Mycobacterium tuberculosis IMPDH deltaCBS mutant. An outline of the steps:
(§1)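 Enzyme was Mth IMPDH ΔCBS expressed in E. coli BL21(DE3) at 18°C with 500 µM IPTG, then Ni-IMAC purified, TEV-cleaved and run on gel filtration; assay buffer and 37°C conditions as in the activity assay. […] Initial rates were fit to uncompetitive or mixed inhibition equations, and the pattern was read from Lineweaver-Burk plots.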
Compound `Cc1n[nH]c(C)c1S(=O)(=O)Nc1ccc2c[nH]nc2c1` came in with an alphaKi of 0.22 µM. Still for that read-out and setting: with `O=C(C1CCCCC1)N1CCN(S(=O)(=O)c2ccc3cnccc3c2)CC1` the figure was 0.12 µM.

Another test relates to Mycobacterium tuberculosis. Kind of test: Inhibition of Mycobacterium tuberculosis IMPDH deltaCBS mutant assessed as reduction in NADH production using IMP as substrate at 100 uM preincubated for 5 mins followed by substrate addition measured for 32 mins in presence of NAD+.
Turning to `O=C(CSc1nc(-c2ccccc2)c[nH]1)Nc1ccc(I)cc1`, the inhibition came out at 46%. On the same count and under the same terms, in the case of `O=C(CSc1nc(-c2ccc(Br)cc2)c[nH]1)Nc1ccc(-c2c[nH]cn2)cc1` it was 20%; in that of `O=C(O)CSc1nc(-c2ccc(Br)cc2)c[nH]1`, less than 5%.

In the case of `O=C(CSc1nc(-c2ccccc2)c[nH]1)Nc1ccc2occc2c1`, the inhibition was 36%.

Turning to `CC(C)NC(=O)CSc1nc(-c2ccccc2)c[nH]1`, the inhibition is less than 5%. On the same count and under the same terms, in the case of `O=C(CSc1nc(-c2ccccc2)c[nH]1)Nc1ccc(-c2c[nH]cn2)cc1` it was 24%. Same read-out and setting: with `O=C(CSc1ncc(-c2ccccc2)[nH]1)Nc1ccccc1` the figure was less than 5%.

Turning to `O=C(CSc1nc(-c2ccc(Br)cc2)c[nH]1)Nc1ccc2occc2c1`, the inhibition was determined as 31%. As to `O=C(CSc1nc(-c2ccc(Br)cc2)c[nH]1)Nc1ccccc1`, the inhibition is 13%.

With `O=C(CSc1nc(-c2ccc(Br)cc2)c[nH]1)Nc1ccc(I)cc1`, the inhibition came to 30%. The same measure, in the same setting: with `O=C(O)CSc1nc(-c2ccccc2)c[nH]1` the figure was less than 5%; with `O=C(NCc1ncc(-c2ccc(Br)cc2)[nH]1)Nc1ccc(-c2c[nH]cn2)cc1`, 56%. `Brc1ccc(-c2c[nH]cn2)cc1`: the inhibition is less than 5%.

The next test relates to Mycobacterium tuberculosis. The test is described as follows: Uncompetitive inhibition of Mycobacterium tuberculosis IMPDH deltaCBS mutant expressed in Escherichia coli BL21(DE3) in presence of IMP and NAD+. An outline of the steps:
as §1
Take `C=C(C)c1cccc(C(C)(C)NC(=O)Nc2ccc(Cl)c(C(=O)N(C)C)c2)c1`: the alphaKi was 0.009 µM. On the same count and under the same terms, in the case of `COc1c(C)c2c(c(O)c1C/C=C(\C)Cn1cc(COC[C@H]3O[C@@H](n4cnc5c(N)ncnc54)[C@H](O)[C@@H]3O)nn1)C(=O)OC2` it was 1 µM.

A further test has as its system Mycobacterium tuberculosis. The test is described as follows: Inhibition of Mycobacterium tuberculosis IMPDH deltaCBS mutant assessed as reduction in NADH production using IMP as substrate at 10 uM preincubated for 5 mins followed by substrate addition measured for 32 mins in presence of NAD+.
On to `CC(Oc1ccc(-c2cn(C)cn2)cc1)C(=O)Nc1ccc(I)cc1` (stereo unspecified), for which the inhibition was found to be 97%. As to `C[C@H](Oc1ccc(-c2cn(C)cn2)cc1)C(=O)Nc1nc(-c2ccc(Br)cc2)c[nH]1`, the inhibition worked out at 99%. Same read-out and setting: with `CC(Oc1ccc(-c2cn(C)cn2)cc1)C(=O)Nc1nc(-c2ccc(N3CCOCC3)cc2)c[nH]1` (stereo unspecified) the figure was 94%. The same measure, in the same setting: in the case of `COc1ccc(-c2c[nH]c(NC(=O)C(C)Oc3ccc(-c4cn(C)cn4)cc3)n2)cc1` (stereo unspecified) it was 95%; in that of `CC(Oc1ccc(-c2cn(C)cn2)cc1)C(=O)Nc1ccccc1` (stereo unspecified), 4%; in that of `CC(Oc1ccc(-c2cn(C)cn2)cc1)C(=O)Nc1nc(-c2ccccc2)c[nH]1` (stereo unspecified), 77%.

For the compound `CC(Oc1ccc(-c2cn(C)cn2)cc1)C(=O)Nc1nc(-c2ccc(I)cc2)c[nH]1` (stereo unspecified), the inhibition came to 96%.

With `CC(Oc1ccc(-c2cn(C)cn2)cc1)C(=O)Nc1nc(-c2ccc(Br)cc2)co1` (stereo unspecified), the inhibition amounted to 83%. Consider `CC(Oc1ccc(-c2cn(C)cn2)cc1)C(=O)Nc1nc(-c2ccc(Br)cc2)c[nH]1` (stereo unspecified), for which the inhibition stood at 99%.

Turning to `COc1ccc(OC(C)C(=O)Nc2ccc(I)cc2)cc1` (stereo unspecified), the inhibition stood at 92%.

A further test relates to Mycobacterium tuberculosis. Kind of test: Inhibition of Mycobacterium tuberculosis IMPDH deltaCBS mutant assessed as reduction in NADH production at 1 mM using IMP as substrate preincubated for 5 mins followed by substrate addition measured for 32 mins in presence of NAD+.
On to `Oc1cccc2ccccc12`, for which the inhibition was determined as 68%.

Take `CC(=O)Nc1cc(C)ccc1O`: the inhibition is 79%. On the same count and under the same terms, with `Oc1ccc2ccc(O)cc2c1` the figure was 77%.

As to `Cc1ccc(-c2nc(C(=O)O)cs2)cc1`, the inhibition was found to be 88%. Still for that read-out and setting: in the case of `Nc1n[nH]c(-c2ccccc2)c1Br` it was 53%; in that of `N#Cc1c[nH]c2ccccc12`, 51%; in that of `Nc1ccc(-n2ccnc2)cc1`, 64%. Still for that read-out and setting: in the case of `Clc1ccc(-c2cnc[nH]2)cc1` it was 59%. On to `Oc1ccc2ccccc2c1`, for which the inhibition came out at 57%. The same measure, in the same setting: with `Nc1[nH]ncc1-c1cccc(Br)c1` the figure was 50%. Same read-out and setting: with `O=C(O)c1cc2cccc(O)c2cc1O` the figure was 98%; with `OCc1ccc2sccc2c1`, 53%; with `COc1ccc2ccc(O)cc2c1`, 66%.

With `O=C(O)c1ccccc1-n1cccc1`, the inhibition was 72%.

For `O=C(O)c1cc2sccc2s1`, the inhibition amounted to 86%. Regarding `CC1(C)Cc2cccc(CO)c2O1`, the inhibition amounted to 99%. Same read-out and setting: in the case of `Brc1ccc(-c2c[nH]cn2)cc1` it was 65%.

The next test has as its system Mycobacterium tuberculosis. The test is described as follows: Uncompetitive inhibition of Mycobacterium tuberculosis IMPDH deltaCBS mutant assessed as reduction in NADH production preincubated for 5 mins followed by substrate IMP addition at increasing concentration measured for 32 mins in presence of constant concentration of NAD+ by Lineweaver-Burk plot analysis.
Regarding `COc1ccc(OC(C)C(=O)Nc2ccc(I)cc2)cc1` (stereo unspecified), the alphaKi worked out at 0.86 µM.

The next test concerns Mycobacterium tuberculosis. The test is described as follows: Mixed-type inhibition of Mycobacterium tuberculosis IMPDH deltaCBS mutant assessed as reduction in NADH production preincubated for 5 mins followed by substrate IMP addition at increasing concentration measured for 32 mins in presence of constant concentration of NAD+ by Lineweaver-Burk plot analysis.
Consider `Cc1ccc(-c2nc(C(=O)O)cs2)cc1`, for which the alphaKi was 398 µM.
